Measured values as given in ChEMBL document CHEMBL1157776, “Synthesis, topoisomerase I and II inhibitory activity, cytotoxicity, and structure-activity relationship study of hydroxylated 2,4-diphenyl-6-aryl pyridines” (Bioorg Med Chem, 2010).
Where a name gives a salt, the structure may show the parent alone.

Legend:
DU-145 = assay: Cytotoxicity against human DU145 cells after 2 days by automatic ELISA reader system; format: functional, cell-based; conditions: DU-145, 48 h
Procedure, shortened: (§1)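 Cells seeded at 2–4 × 10⁴ per well and grown overnight in medium with 10% FBS, 5% CO₂, 37 °C. Compound added on day 2; on day 4 CCK-8 solution added and incubated a further 4 h. Absorbance read at 450 nm and fitted to a four-parameter logistic equation for IC₅₀.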

HCT-15 = assay: Cytotoxicity against human HCT15 cells after 2 days by automatic ELISA reader system; format: functional, cell-based; conditions: HCT-15, 48 h; procedure, shortened: as §1
HL-60 = assay: Cytotoxicity against human HL60 cells after 2 days by automatic ELISA reader system; format: functional, cell-based; conditions: HL-60, 48 h; procedure, shortened: as §1
[1] = molecular target: DNA topoisomerase 2-alpha (Homo sapiens) (UniProt P11388); assay: Inhibition of human recombinant TOP2A-mediated relaxation of supercoiled Escherichia coli pBR322 DNA at 100 uM after 30 mins by transillumination
Procedure, shortened: (§2)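 200 ng supercoiled pBR322 with topo II, ± compound, 30 °C for 30 min. Buffer was 10 mM Tris–HCl pH 7.9, 50 mM NaCl, 5 mM MgCl₂, 1 mM EDTA, 1 mM ATP, BSA. Stopped with 7 mM EDTA, then 1% agarose gel in TAE at 25 V for 4 h. Ethidium bromide stain, UV transillumination, supercoiled DNA quantitated.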

[2] = molecular target: T1, DNA topoisomerase 1 (Homo sapiens) (UniProt P11387); assay: Inhibition of human recombinant TOP1-mediated relaxation of supercoiled Escherichia coli pBR322 DNA at 100 uM after 30 mins by transillumination
T1 sequence (whole entry): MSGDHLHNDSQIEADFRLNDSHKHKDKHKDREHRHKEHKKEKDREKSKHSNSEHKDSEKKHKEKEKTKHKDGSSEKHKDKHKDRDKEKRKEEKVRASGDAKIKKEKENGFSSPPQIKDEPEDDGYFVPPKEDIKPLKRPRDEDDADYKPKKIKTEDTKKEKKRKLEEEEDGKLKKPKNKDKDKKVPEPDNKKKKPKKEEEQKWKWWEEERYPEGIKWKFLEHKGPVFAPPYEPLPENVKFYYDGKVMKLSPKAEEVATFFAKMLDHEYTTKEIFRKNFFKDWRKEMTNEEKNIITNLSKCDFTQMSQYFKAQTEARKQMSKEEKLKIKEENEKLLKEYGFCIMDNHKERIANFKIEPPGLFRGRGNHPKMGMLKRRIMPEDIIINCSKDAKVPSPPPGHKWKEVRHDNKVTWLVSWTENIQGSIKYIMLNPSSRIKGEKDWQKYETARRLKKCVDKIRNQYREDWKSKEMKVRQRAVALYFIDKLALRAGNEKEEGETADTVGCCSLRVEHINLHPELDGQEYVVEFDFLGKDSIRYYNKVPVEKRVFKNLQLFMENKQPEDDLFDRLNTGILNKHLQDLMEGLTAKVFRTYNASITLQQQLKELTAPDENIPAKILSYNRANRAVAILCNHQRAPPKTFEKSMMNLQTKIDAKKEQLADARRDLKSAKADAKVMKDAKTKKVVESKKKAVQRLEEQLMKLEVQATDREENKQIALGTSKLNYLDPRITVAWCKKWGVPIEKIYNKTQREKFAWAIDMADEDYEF
Procedure, shortened: (§3)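 Relaxation assay: 100 ng supercoiled pBR322 with 0.4 units recombinant human topo I, ± compound (DMSO stocks 20 mM), 37 °C, 30 min. Buffer was 10 mM Tris–HCl pH 7.9, 150 mM NaCl, 0.1% BSA, 1 mM spermidine, 5% glycerol. Stopped with sarcosyl/bromophenol blue/glycerol, then 1% agarose gel in TAE at 15 V for 7 h. Ethidium bromide stain, UV transillumination, bands quantitated by densitometry.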

[3] = molecular target: T1, DNA topoisomerase 1 (Homo sapiens); assay: Inhibition of human recombinant TOP1-mediated relaxation of supercoiled Escherichia coli pBR322 DNA at 20 uM after 30 mins by transillumination; procedure, shortened: as §3
MDA-MB-231 = assay: Cytotoxicity against human MDA-MB-231 cells after 2 days by automatic ELISA reader system; format: functional, cell-based; conditions: MDA-MB-231, 48 h; procedure, shortened: as §1
HeLa = assay: Cytotoxicity against human HeLa cells after 2 days by automatic ELISA reader system; format: functional, cell-based; conditions: 48 h; procedure, shortened: as §1
[4] = molecular target: DNA topoisomerase 2-alpha (Homo sapiens) (UniProt P11388); assay: Inhibition of human recombinant TOP2A-mediated relaxation of supercoiled Escherichia coli pBR322 DNA at 20 uM after 30 mins by transillumination; procedure, shortened: as §2

DNA topoisomerase 2-alpha (Homo sapiens), sequence (P11388 whole entry): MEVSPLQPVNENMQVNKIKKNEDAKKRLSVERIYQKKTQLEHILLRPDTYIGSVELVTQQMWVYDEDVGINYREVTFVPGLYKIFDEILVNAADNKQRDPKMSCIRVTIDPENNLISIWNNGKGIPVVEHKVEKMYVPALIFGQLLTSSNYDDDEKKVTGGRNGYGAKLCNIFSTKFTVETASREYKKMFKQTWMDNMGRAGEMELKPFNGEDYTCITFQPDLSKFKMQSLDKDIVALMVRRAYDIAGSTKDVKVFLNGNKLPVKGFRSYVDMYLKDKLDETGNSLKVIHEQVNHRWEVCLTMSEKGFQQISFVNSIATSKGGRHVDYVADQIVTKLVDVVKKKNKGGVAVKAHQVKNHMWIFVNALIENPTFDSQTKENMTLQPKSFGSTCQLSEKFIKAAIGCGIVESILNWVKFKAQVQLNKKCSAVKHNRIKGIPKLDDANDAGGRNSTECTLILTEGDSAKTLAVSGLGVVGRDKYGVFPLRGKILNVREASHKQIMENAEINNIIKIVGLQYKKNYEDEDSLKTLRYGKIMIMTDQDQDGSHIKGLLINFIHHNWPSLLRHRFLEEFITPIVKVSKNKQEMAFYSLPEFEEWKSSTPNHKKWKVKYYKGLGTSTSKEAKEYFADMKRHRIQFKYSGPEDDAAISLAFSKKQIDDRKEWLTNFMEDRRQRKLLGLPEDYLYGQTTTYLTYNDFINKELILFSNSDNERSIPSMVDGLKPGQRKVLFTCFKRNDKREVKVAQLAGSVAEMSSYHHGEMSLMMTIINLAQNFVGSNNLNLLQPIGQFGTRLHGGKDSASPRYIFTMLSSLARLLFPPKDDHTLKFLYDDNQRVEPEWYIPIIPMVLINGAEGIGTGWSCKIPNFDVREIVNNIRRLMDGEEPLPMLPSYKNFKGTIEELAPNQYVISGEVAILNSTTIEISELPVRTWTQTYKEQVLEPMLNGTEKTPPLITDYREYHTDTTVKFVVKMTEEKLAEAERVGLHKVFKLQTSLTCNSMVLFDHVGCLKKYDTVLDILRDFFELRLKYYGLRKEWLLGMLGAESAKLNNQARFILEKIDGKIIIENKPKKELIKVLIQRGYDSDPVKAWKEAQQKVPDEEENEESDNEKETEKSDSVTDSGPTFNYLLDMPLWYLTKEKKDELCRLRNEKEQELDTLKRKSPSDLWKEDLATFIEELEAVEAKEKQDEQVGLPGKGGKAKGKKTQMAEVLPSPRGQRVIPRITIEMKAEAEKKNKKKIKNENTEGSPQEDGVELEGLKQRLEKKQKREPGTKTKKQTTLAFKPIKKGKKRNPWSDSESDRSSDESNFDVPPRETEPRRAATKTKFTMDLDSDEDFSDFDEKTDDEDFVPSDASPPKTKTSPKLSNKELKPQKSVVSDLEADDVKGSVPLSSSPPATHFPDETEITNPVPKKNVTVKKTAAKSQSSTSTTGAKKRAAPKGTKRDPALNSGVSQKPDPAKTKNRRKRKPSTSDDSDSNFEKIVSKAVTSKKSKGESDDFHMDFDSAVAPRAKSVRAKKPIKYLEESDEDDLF

Row | inhibition [1] [%] | inhibition [2] [%] | inhibition [3] [%] | inhibition [4] [%] | Compound | IC50 (DU-145) [µM] | IC50 (HCT-15) [µM] | IC50 (HL-60) [µM] | IC50 (MDA-MB-231) [µM] | IC50 (HeLa) [µM]
1 | 18.6 | 44 | 0.9 |  | Oc1ccc(-c2cc(-c3ccccc3)cc(-c3cccnc3)n2)cc1 | 8.4 | 15.1 | 4.1 | 2.2 | 13.6
2 | 8.4 | 57.5 | 5.8 |  | Oc1ccc(-c2cc(-c3ccccc3)nc(-c3ccncc3)c2)cc1 | 2.2 | 11.7 | 1.4 | 2.1 | 1.6
3 | 48.4 | 12.9 | 0 | 32 | Oc1cccc(-c2cc(-c3ccccc3)cc(-c3ccccc3)n2)c1 | 17.9 | 9.95 | 11.5 | 19.3 | 16.1
4 | 30.2 | 5 |  | 10.3 | Oc1ccc(-c2cc(-c3ccccc3)nc(-c3ccco3)c2)cc1 | 8.6 | 5.1 | 13.7 | 1 | 4.5
5 | 38.3 | 20.4 |  | 8.3 | Oc1ccc(-c2cc(-c3ccccc3)cc(-c3ccsc3)n2)cc1 | 8.5 | 1.1 | 3.6 | 5.7 | 17.3
6 | 86.5 | 67.2 | 10.5 | 49 | Oc1cccc(-c2cc(-c3ccccc3)cc(-c3cccc(O)c3)n2)c1 | 24.9 | 18.4 | 16.4 | 12.8 | 13
7 | 37.1 | 8.1 | 1.5 | 21.3 | Oc1cccc(-c2cc(-c3ccccc3)nc(-c3cccnc3)c2)c1 | 18.9 | 18.4 | 12.6 | 22.8 | 17.5
8 | 3.1 | 70.4 | 25.4 | 1.8 | Oc1cccc(-c2cc(-c3ccccc3)cc(-c3ccncc3)n2)c1 | 19.2 | 27.4 | 23.9 | 10.4 | 28.1
9 | 76.8 | 0.3 |  | 33.7 | Oc1ccc(-c2cc(-c3ccccc3)cc(-c3ccc(O)cc3)n2)cc1 | 22 | 3 | 5.7 | 6.7 | 3.3
10 | 48.1 | 10.8 | 2.8 | 21.3 | Oc1cccc(-c2cc(-c3ccccc3)nc(-c3ccccn3)c2)c1 | 15.5 | 20.9 | 15.1 | 18.7 | 29.8
11 | 27.6 | 52.9 | 43.6 |  | Oc1ccc(-c2cc(-c3ccccc3)cc(-c3ccccc3)n2)cc1 | 3 | 3.7 | 1.4 | 1.3 | 1.7
12 | 35.4 | 4.9 |  | 1.3 | Oc1ccc(-c2cc(-c3ccccc3)cc(-c3cccs3)n2)cc1 | 3.7 | 12.5 | 1.7 | 2.4 | 1.7
13 | 42.8 | 60.8 | 0.9 | 32.7 | Oc1cccc(-c2cc(-c3ccccc3)nc(-c3ccncc3)c2)c1 | 18.1 | 18.7 | 12.7 | 12.2 | 15
14 | 68.2 | 11.5 | 0 | 32 | Oc1cccc(-c2cc(-c3ccccc3)nc(-c3ccccc3)c2)c1 | 17.9 | 17.9 | 13.5 | 19.5 | 15.1
15 | 35.2 | 18.6 |  | 10.2 | Oc1ccc(-c2cc(-c3ccccc3)cc(-c3ccco3)n2)cc1 | 3.2 | 3.5 | 3.3 | 1.4 | 10.9

The next lines start with the molecule.

Row | Compound | inhibition [1] [%] | inhibition [2] [%] | inhibition [3] [%] | inhibition [4] [%] | IC50 (DU-145) [µM] | IC50 (HCT-15) [µM] | IC50 (HL-60) [µM] | IC50 (MDA-MB-231) [µM] | IC50 (HeLa) [µM]
16 | COc1cc([C@@H]2c3cc4c(cc3[C@@H](O[C@@H]3O[C@@H]5CO[C@@H](C)O[C@H]5[C@H](O)[C@H]3O)[C@H]3COC(=O)[C@H]23)OCO4)cc(OC)c1O [ETOPOSIDE] |  |  |  | 30.4 | 0.5 |  | 1 | 0.7 | 1.4
17 | Oc1cccc(-c2cc(-c3ccccc3)cc(-c3cccs3)n2)c1 | 53.8 | 51.2 | 5.8 | 43.5 | 18.9 | 10.8 | 14.1 | 18.1 | 17
18 | Oc1ccccc1-c1cc(-c2ccccc2)cc(-c2ccccc2O)n1 | 42.7 | 0 |  | 12.1 | 8 | > 50 | 22.4 | 37.3 | 14.8
19 | Oc1cccc(-c2cc(-c3ccccc3)nc(-c3cccs3)c2)c1 | 57.5 | 9.1 | 2 | 34.7 | 19.7 | 14.1 | 18.9 | 17.7 | 15.3
20 | COc1cccc2c1C(=O)c1c(O)c3c(c(O)c1C2=O)C[C@@](O)(C(=O)CO)C[C@@H]3O[C@H]1C[C@H](N)[C@H](O)[C@H](C)O1 [DOXORUBICIN HYDROCHLORIDE] |  |  |  |  | 1 | 1.2 | 0.7 | 0.4 | 
21 | Oc1cccc(-c2cc(-c3ccccc3)nc(-c3ccco3)c2)c1 | 47.5 | 48.8 | 3.5 | 31.1 | 34.9 | 13.9 | 24 | 20.8 | 10.9
22 | Oc1cccc(-c2cc(-c3ccccc3)cc(-c3ccco3)n2)c1 | 51.6 | 10.2 | 0 | 38.6 | 14.4 | 13.5 | 9.91 | 13.7 | 9.43
23 | Oc1cccc(-c2cc(-c3ccccc3)cc(-c3ccsc3)n2)c1 | 51.8 | 75.8 | 6.8 | 37.2 | 11.7 | 7.66 | 10.3 | 12.1 | 13.8
24 | CC[C@@]1(O)C(=O)OCc2c1cc1n(c2=O)Cc2cc3ccccc3nc2-1 [CAMPTOTHECIN] |  |  |  |  | 0.4 | 0.5 | 0.1 | 0.3 | 0.4
25 | Oc1ccccc1-c1cc(-c2ccccc2)nc(-c2ccco2)c1 | 31.2 | 1.5 |  | 3.1 | 4.9 | 2.5 | 1.9 | 4.6 | 9.7
26 | Oc1cccc(-c2cc(-c3ccccc3)nc(-c3ccsc3)c2)c1 | 52.6 | 6.9 | 3.2 | 30.8 | 11.7 | 24.6 | 12 | 19 | 14.9
